ChEMBL document CHEMBL1914377, “Preliminary finding on a new calcium channel entry blocker chemotype: 5,6-diamino-4-hydroxy-2-mercaptopyrimidine derivatives” (J Med Chem, 2011)
pEC50, pIC50: −log10 of the molar value.

Experiments:
[1] = Cardiovascular activity in guinea pig spontaneously beating right atrium assessed as negative chronotropic activity by measuring decrease of atrial rate at 10^-5 M relative to control; assay type: functional; details: Cavia porcellus, Cardiac atrium
[2] = Cardiovascular activity in guinea pig left atrium assessed as negative inotropic activity by measuring decrease of 1 Hz-induced tension at 5 x 10^-6 M relative to control; assay type: functional; details: Cavia porcellus, Cardiac atrium
Aorta [3] = assay: Vasorelaxant activity in guinea pig K+-depolarized guinea pig aortic strip assessed as inhibition of calcium-induced contraction at 10^-4 M relative to control; assay type: functional; details: Cavia porcellus
[4] = Cardiovascular activity in guinea pig left atrium assessed as negative inotropic activity by measuring decrease of 1 Hz-induced tension; assay type: functional, tissue-based; details: Cavia porcellus, Cardiac atrium
Procedure, shortened: (§1)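 Log concentration–response curves fitted by probit analysis (Litchfield and Wilcoxon), n = 4–7. They were not calculated when the maximum effect was below 50%.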

TT = assay: Inhibition of T-type calcium channel expressed in human TT cells using Ba2+ as charge carrier at 10 uM by patch clamp electrophysiological assay relative to control; assay type: cell-based
Procedure, shortened: (§2)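 Whole-cell patch clamp with Ba2+ currents. L-type current was recorded in transfected CHO cells and T-type current in TT cells, whose only voltage-gated Ca2+ currents are T-type. The read-out was percent decrease in peak current, comparing the mean of five consecutive steady-state sweeps in control and in drug. Results are mean ± SEM, n = 5–7 cells per group.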

Aorta [5] = assay: Vasorelaxant activity in guinea pig K+-depolarized guinea pig aortic strip assessed as inhibition of calcium-induced contraction at 5 x 10^-5 M relative to control; assay type: functional; details: Cavia porcellus
[6] = Cardiovascular activity in guinea pig left atrium assessed as negative inotropic activity by measuring decrease of 1 Hz-induced tension at 5 x 10^-5 M relative to control; assay type: functional; details: Cavia porcellus, Cardiac atrium
[7] = Cardiovascular activity in guinea pig spontaneously beating right atrium assessed as negative chronotropic activity by measuring decrease of atrial rate at 5 x 10^-5 M relative to control; assay type: functional; details: Cavia porcellus, Cardiac atrium
CHO = assay: Inhibition of L-type alpha9beta3alpha2/gamma4 calcium channel expressed in CHO cells using Ba2+ as charge carrier at 10 uM by patch clamp electrophysiological assay relative to control; assay type: cell-based; procedure, shortened: as §2
[8] = Vasorelaxant activity in guinea pig K+-depolarized guinea pig longitudinal smooth muscle assessed as inhibition of calcium-induced contraction; assay type: functional, Cavia porcellus
[9] = Vasorelaxant activity in guinea pig K+-depolarized guinea pig longitudinal smooth muscle assessed as inhibition of calcium-induced contraction at 10^-5 M relative to control; assay type: functional; details: Cavia porcellus
Procedure, shortened: (§3)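 Guinea-pig longitudinal smooth muscle depolarized with K+ (80 mM). Percent inhibition of calcium-induced contraction was measured at single concentrations of 10^-4 M, 5 × 10^-5 M or 10^-5 M. Results are mean ± SEM.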

[10] = Cardiovascular activity in guinea pig left atrium assessed as negative inotropic activity by measuring decrease of 1 Hz-induced tension in presence of adenosine A1 receptor antagonist DPCPX; assay type: functional, tissue-based; details: Cavia porcellus, Cardiac atrium
Procedure, shortened: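 Negative inotropic concentration–response determined in the presence of the A1 antagonist DPCPX at 1 μM.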

[11] = Cardiovascular activity in guinea pig spontaneously beating right atrium assessed as negative chronotropic activity by measuring decrease of atrial rate at 10^-4 M relative to control; assay type: functional; details: Cavia porcellus, Cardiac atrium
[12] = Cardiovascular activity in guinea pig spontaneously beating right atrium assessed as negative chronotropic activity by measuring decrease of atrial rate; assay type: functional; details: Cavia porcellus, Cardiac atrium; procedure, shortened: as §1
[13] = Vasorelaxant activity in guinea pig K+-depolarized guinea pig longitudinal smooth muscle assessed as inhibition of calcium-induced contraction at 10^-4 M relative to control; assay type: functional; details: Cavia porcellus; procedure, shortened: as §3
[14] = Cardiovascular activity in guinea pig left atrium assessed as negative inotropic activity by measuring decrease of 1 Hz-induced tension at 10^-4 M relative to control; assay type: functional; details: Cavia porcellus, Cardiac atrium
[15] = Vasorelaxant activity in guinea pig K+-depolarized guinea pig longitudinal smooth muscle assessed as inhibition of calcium-induced contraction at 5 x 10^-5 M relative to control; assay type: functional; details: Cavia porcellus; procedure, shortened: as §3
Aorta [16] = assay: Vasorelaxant activity in guinea pig K+-depolarized guinea pig aortic strip assessed as inhibition of calcium-induced contraction; assay type: functional, tissue-based; details: Cavia porcellus; procedure, shortened: as §1
[17] = Cardiovascular activity in guinea pig left atrium assessed as negative inotropic activity by measuring decrease of 1 Hz-induced tension at 10^-5 M relative to control; assay type: functional; details: Cavia porcellus, Cardiac atrium

SMILES	inhibition at 100 µM (Aorta [3]) [%]	pEC50 [4]	inhibition (TT) [%]	inhibition (CHO) [%]	pIC50 [8]	inhibition at 100 µM [11] [%]	inhibition at 100 µM [14] [%]	inhibition at 10 µM [17] [%]	further results
CCCSc1nc(NC(C)=O)c(N(CCC)CCC)c(=O)[nH]1	30	6.55	–	–	–	–	–	–	inhibition at 10 µM [1]: 7%; inhibition at 5 µM [2]: 62%
CCCSc1nc(NC(C)=O)c(N(CCC)CCC)c(=O)n1CC	–	6.28	22.3	56	5.31	–	–	–	inhibition at 50 µM (Aorta [5]): 13%; inhibition at 50 µM [6]: 60%; inhibition at 50 µM [7]: 13%; inhibition [9]: 72%
CCn1c(SCc2ccccc2)nc(N)c(N(Cc2ccccc2)Cc2ccccc2)c1=O	7	6.35	11.9	60.7	5.54	63	56	–	pEC50 [10]: 6.30; EC30 [12]: 18.1 µM; inhibition [13]: 94%
CCOc1nc(SCc2ccccc2)nc(N)c1N(Cc1ccccc1)Cc1ccccc1	–	5.83	–	–	–	33	62	–	inhibition at 50 µM (Aorta [5]): 2%
CCn1c(SCCOC)nc(NC(C)=O)c(N(CCOC)CCOC)c1=O	2	6.11	12.3	37	4.62	2	81	–	inhibition [13]: 91%
CCn1c(SCc2ccccc2)nc(NC(C)=O)c(N(Cc2ccccc2)Cc2ccccc2)c1=O	25	6.54	15.2	58	5.83	–	–	–	inhibition at 50 µM [6]: 66%; EC30 [12]: 14.1 µM; inhibition at 50 µM [7]: 72%; inhibition [9]: 90%
CCCSc1nc(N)c(N(CCC)CCC)c(=O)[nH]1	54	5.71	–	–	4.86	–	87	–	inhibition at 50 µM [7]: 39%; inhibition [15]: 87%; pIC50 (Aorta [16]): 4.83
COCCSc1nc(NC(C)=O)c(N(CCOC)CCOC)c(=O)[nH]1	2	6.02	–	–	–	–	90	–	inhibition at 50 µM [7]: 6%
CCOc1nc(SCc2ccccc2)nc(NC(C)=O)c1N(Cc1ccccc1)Cc1ccccc1	–	6.57	–	–	–	44	–	64	inhibition at 50 µM (Aorta [5]): 20%
CCCSc1nc(N)c(N(CCC)CCC)c(=O)n1CC	28	6.22	35.3	54	5.47	–	–	56	inhibition at 50 µM [7]: 22%; inhibition [15]: 93%
CC(=O)Nc1nc(SCc2ccccc2)[nH]c(=O)c1N(Cc1ccccc1)Cc1ccccc1	31	5.85	–	–	–	95	90	–	EC30 [12]: 6.79 µM
COCCSc1nc(N)c(N(CCOC)CCOC)c(=O)[nH]1	10	6.47	–	–	–	–	–	93	inhibition at 10 µM [1]: 13%
CCOc1nc(SCCOC)nc(N)c1N(CCOC)CCOC	22	6.51	–	–	–	45	–	–	inhibition at 50 µM [6]: 79%
CCn1c(SCCOC)nc(N)c(N(CCOC)CCOC)c1=O	33	6.64	24.7	52	4.67	11	–	76	inhibition [13]: 60%
CCCSc1nc(N)c(N(CCC)CCC)c(OCC)n1	16	6.82	–	–	4.97	27	–	68	inhibition [13]: 83%
Nc1nc(SCc2ccccc2)[nH]c(=O)c1N(Cc1ccccc1)Cc1ccccc1	–	5.50	–	–	–	80	60	–	inhibition at 50 µM (Aorta [5]): 2%; EC30 [12]: 8.63 µM
CCCSc1nc(NC(C)=O)c(N(CCC)CCC)c(OCC)n1	23	6.00	–	–	–	–	–	–	inhibition at 50 µM [6]: 71%; inhibition at 10 µM [1]: 2%
CCOc1nc(SCCOC)nc(NC(C)=O)c1N(CCOC)CCOC	10	6.21	–	–	–	3	–	80	–
